Measurements as given in PMC6923798 (Bioorganic chemistry, 2018).

Assays:
M14 = test: NCI in vitro five dose anticancer assay; assay type: cell-based, human
SNB-19 = test: NCI in vitro five dose anticancer assay; assay type: cell-based, human
SW-620 = test: NCI in vitro five dose anticancer assay; assay type: cell-based, human
RXF 393 = test: NCI in vitro five dose anticancer assay; assay type: cell-based, human
HCT-116 = test: NCI in vitro five dose anticancer assay; assay type: cell-based, human
LOX IMVI = test: NCI in vitro five dose anticancer assay; assay type: cell-based, human; details: 48 h
IL-6 = IL-6 ELISA in K-562 cells; assay type: cell-based, human
Summary of the method: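 K-562 cells exposed 24 h to vehicle (DMSO), test compound at 10 μM or dexamethasone (positive control). IL-6 secreted into cell-free supernatant quantified by human IL-6 ELISA kit. Expressed as % of vehicle control, mean ± SD of three independent experiments, each in triplicate. Time course: in 12-well plates, medium changed when compound (10 μM) added, and media sampled at 0, 1, 4, 8, 12, 24, 48 h.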

HL-60(TB) = test: NCI in vitro five dose anticancer assay; assay type: cell-based, human
COLO 205 = test: NCI in vitro five dose anticancer assay; assay type: cell-based, human
HOP-92 = test: NCI in vitro five dose anticancer assay; assay type: cell-based, human
SF-539 = test: NCI in vitro five dose anticancer assay; assay type: cell-based, human
TK-10 = test: NCI in vitro five dose anticancer assay; assay type: cell-based, human
PC-3 = test: NCI in vitro five dose anticancer assay; assay type: cell-based, human
RPMI-8226 = test: NCI in vitro five dose anticancer assay; assay type: cell-based, human
NCI-H522 = test: NCI in vitro five dose anticancer assay; assay type: cell-based, human
SK-MEL-28 = test: NCI in vitro five dose anticancer assay; assay type: cell-based, human
Jurkat = test: MTT anti-proliferative assay; assay type: cell-based, human; details: Homo sapiens, Jurkat, 24 h, read-out: IC50 ± SD, Jurkat
EKVX = test: NCI in vitro five dose anticancer assay; assay type: cell-based, human; details: 48 h
HCC-2998 = test: NCI in vitro five dose anticancer assay; assay type: cell-based, human
SNB-75 = test: NCI in vitro five dose anticancer assay; assay type: cell-based, human
NCI-H460 = test: NCI in vitro five dose anticancer assay; assay type: cell-based, human
NCI-H23 = test: NCI in vitro five dose anticancer assay; assay type: cell-based, human
c-Src = c-Src (Homo sapiens, UniProt P12931); test: Src kinase assay; assay type: biochemical
IGROV1 = test: NCI in vitro five dose anticancer assay; assay type: cell-based, human
U251 = test: NCI in vitro five dose anticancer assay; assay type: cell-based, human
BT-549 = test: NCI in vitro five dose anticancer assay; assay type: cell-based, human
OVCAR-5 = test: NCI in vitro five dose anticancer assay; assay type: cell-based, human
HCT-15 = test: NCI in vitro five dose anticancer assay; assay type: cell-based, human
T-47D = test: NCI in vitro five dose anticancer assay; assay type: cell-based, human; details: 48 h
HT29 = test: NCI in vitro five dose anticancer assay; assay type: cell-based, human
SF-268 = test: NCI in vitro five dose anticancer assay; assay type: cell-based, human
A498 = test: NCI in vitro five dose anticancer assay; assay type: cell-based, human
SK-OV-3 = test: NCI in vitro five dose anticancer assay; assay type: cell-based, human

Sequence of c-Src (P12931 whole entry): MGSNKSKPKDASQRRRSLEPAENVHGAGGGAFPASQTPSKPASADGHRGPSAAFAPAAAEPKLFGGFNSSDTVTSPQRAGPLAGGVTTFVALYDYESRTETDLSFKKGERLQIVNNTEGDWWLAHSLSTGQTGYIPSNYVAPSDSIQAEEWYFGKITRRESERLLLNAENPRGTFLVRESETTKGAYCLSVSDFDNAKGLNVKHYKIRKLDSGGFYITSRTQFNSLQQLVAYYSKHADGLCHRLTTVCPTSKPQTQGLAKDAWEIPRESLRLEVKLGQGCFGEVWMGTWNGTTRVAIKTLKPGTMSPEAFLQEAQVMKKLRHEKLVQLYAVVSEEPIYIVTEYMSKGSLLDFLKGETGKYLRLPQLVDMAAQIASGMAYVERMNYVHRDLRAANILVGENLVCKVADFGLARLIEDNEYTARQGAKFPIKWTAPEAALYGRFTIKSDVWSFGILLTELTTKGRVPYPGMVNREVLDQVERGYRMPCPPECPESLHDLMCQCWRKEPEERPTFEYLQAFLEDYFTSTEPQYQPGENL

COc1ccc(C=CC(=O)c2ccc(NC(=O)CSc3nnc(-c4cc(OC)c(OC)c(OC)c4)o3)cc2)cc1 [Compound 8v, N-(4-(3-(4-Methoxyphenyl)acryloyl)phenyl)-2-((5-(3,4,5-trimethoxy-phenyl)-1,3,4-oxadiazol-2-yl)thio)acetamide]
GI50 (M14; Homo sapiens, M14, 48 h): 1.6 µM | TGI (M14; M14, Melanoma, five dose, 48 h, SRB): 3.30 µM | GI50 (SNB-19; Homo sapiens, SNB-19, 48 h): 1.78 µM | TGI (SNB-19; SNB-19, CNS cancer, five dose, 48 h, SRB): 3.56 µM | GI50 (SW-620; Homo sapiens, SW-620, 48 h): 1.86 µM | TGI (SW-620; SW-620, Colon Cancer, five dose, 48 h, SRB): 3.60 µM | GI50 (RXF 393; Homo sapiens, RXF 393, 48 h): 1.74 µM | TGI (RXF 393; RXF 393, Renal Cancer, five dose, 48 h, SRB): 3.54 µM | TGI (HCT-116; HCT-116, Colon Cancer, five dose, 48 h, SRB): 1.94 µM | GI50 (HCT-116; Homo sapiens, HCT-116, 48 h): 0.5 µM | GI50 (LOX IMVI; Homo sapiens): 0.32 µM | TGI (LOX IMVI; Melanoma, five dose, SRB): 1.28 µM | activity at 10 µM (IL-6; Homo sapiens, K562, 24 h, read-out: IL-6 protein levels (% of control)): 20% | IL-6 levels after 48 h (IL-6; K-562 cells, 10 μM, time course): still downregulated | time of initial downregulation of IL-6 protein levels after treatment (IL-6; K-562 cells, 10 μM, time course 0-48 h): 8 h | TGI (HL-60(TB); HL-60(TB), Leukemia, five dose, 48 h, SRB): 4.10 µM | GI50 (HL-60(TB); Homo sapiens, HL-60, 48 h): 2 µM | TGI (COLO 205; COLO 205, Colon Cancer, five dose, 48 h, SRB): 3.84 µM | GI50 (COLO 205; Homo sapiens, COLO 205, 48 h): 1.94 µM | TGI (HOP-92; HOP-92, Non-Small Cell Lung Cancer, five dose, 48 h, SRB): 4.23 µM | GI50 (HOP-92; Homo sapiens, HOP-92, 48 h): 1.93 µM | GI50 (SF-539; Homo sapiens, SF-539, 48 h): 1.64 µM | TGI (SF-539; SF-539, CNS cancer, five dose, 48 h, SRB): 3.03 µM | GI50 (TK-10; Homo sapiens, TK-10, 48 h): 1.52 µM | TGI (TK-10; TK-10, Renal Cancer, five dose, 48 h, SRB): 3.03 µM | GI50 (PC-3; Homo sapiens, PC-3, 48 h): 1.75 µM | TGI (PC-3; PC-3, Prostate Cancer, five dose, 48 h, SRB): 3.30 µM | GI50 (RPMI-8226; Homo sapiens, RPMI-8226, 48 h): 1.73 µM | TGI (RPMI-8226; RPMI-8226, Leukemia, five dose, 48 h, SRB): 4.31 µM | GI50 (NCI-H522; Homo sapiens, NCI-H522, 48 h): 1.55 µM | TGI (NCI-H522; NCI-H522, Non-Small Cell Lung Cancer, five dose, 48 h, SRB): 3.21 µM | GI50 (SK-MEL-28; Homo sapiens, SK-MEL-28, 48 h): 1.74 µM | TGI (SK-MEL-28; SK-MEL-28, Melanoma, five dose, 48 h, SRB): 3.40 µM | IC50 (Jurkat): 2.36 ± 0.47 µM | GI50 (EKVX; Homo sapiens): 1.79 µM | TGI (EKVX; Non-Small Cell Lung Cancer, five dose, SRB): 3.98 µM | TGI (HCC-2998; HCC-2998, Colon Cancer, five dose, 48 h, SRB): 3.65 µM | GI50 (HCC-2998; Homo sapiens, HCC 2998, 48 h): 1.88 µM | GI50 (SNB-75; Homo sapiens, SNB-75, 48 h): 1.47 µM | TGI (SNB-75; SNB-75, CNS cancer, five dose, 48 h, SRB): 3.15 µM | GI50 (NCI-H460; Homo sapiens, NCI-H460, 48 h): 2 µM | TGI (NCI-H460; NCI-H460, Non-Small Cell Lung Cancer, five dose, 48 h, SRB): 3.85 µM | GI50 (NCI-H23; Homo sapiens, NCI-H23, 48 h): 1.88 µM | TGI (NCI-H23; NCI-H23, Non-Small Cell Lung Cancer, five dose, 48 h, SRB): 3.97 µM | IC50 (c-Src): 0.96 ± 0.2 µM | GI50 (IGROV1; Homo sapiens, IGROV-1, 48 h): 1.54 µM | TGI (IGROV1; IGROV1, Ovarian Cancer, five dose, 48 h, SRB): 3.75 µM | GI50 (U251; Homo sapiens, U-251, 48 h): 1.68 µM | TGI (U251; U251, CNS cancer, five dose, 48 h, SRB): 3.18 µM | TGI (BT-549; BT-549, Breast cancer, five dose, 48 h, SRB): 2.81 µM | GI50 (BT-549; Homo sapiens, BT-549, 48 h): 1.4 µM | GI50 (OVCAR-5; Homo sapiens, OVCAR-5, 48 h): 1.72 µM | TGI (OVCAR-5; OVCAR-5, Ovarian Cancer, five dose, 48 h, SRB): 3.30 µM | TGI (HCT-15; HCT-15, Colon Cancer, five dose, 48 h, SRB): 3.22 µM | GI50 (HCT-15; Homo sapiens, HCT-15, 48 h): 1.63 µM | GI50 (T-47D; Homo sapiens, T47D): 2.05 µM | TGI (T-47D; T-47D, Breast cancer, five dose, SRB): 5.08 µM | TGI (HT29; HT29, Colon Cancer, five dose, 48 h, SRB): 3.62 µM | GI50 (HT29; Homo sapiens, HT-29, 48 h): 1.83 µM | GI50 (SF-268; Homo sapiens, SF-268, 48 h): 1.79 µM | TGI (SF-268; SF-268, CNS cancer, five dose, 48 h, SRB): 3.96 µM | TGI (A498; A498, Renal Cancer, five dose, 48 h, SRB): 23.60 µM | GI50 (A498; Homo sapiens, A498, 48 h): 11 µM | GI50 (SK-OV-3; Homo sapiens, SK-OV-3, 48 h): 2.42 µM | TGI (SK-OV-3; SK-OV-3, Ovarian Cancer, five dose, 48 h, SRB): 5.68 µM
